Source: ChEMBL document CHEMBL4190191, “Cyclic Diarylheptanoids from Corylus avellana Green Leafy Covers: Determination of Their Absolute Configurations and Evaluation of Their Antioxidant and Antimicrobial Activities” (J Nat Prod, 2017)

What was measured:
Plasma [1] = assay: Antioxidant activity in human plasma assessed as inhibition of H2O2-induced lipid peroxidation at 10 uM after 30 mins by TBARS assay relative to control; type: functional, cell-free
Outline: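 Fresh plasma from medication-free donors was incubated for 30 min at 37 °C with compound (0.1–100 μM) plus 2 mM H2O2. Lipid peroxidation was quantified as TBARS. Data are from 5–9 independent experiments, as mean ± SD.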

Plasma [2] = assay: Antioxidant activity in human plasma assessed as inhibition of H2O2/Fe2+-induced lipid peroxidation at 10 uM after 30 mins by TBARS assay relative to control; type: functional, cell-free
Outline: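 Human donor plasma was incubated for 30 min at 37 °C with compound at 10 μM plus 4.7 mM H2O2, 3.8 mM […] and 2.5 mM EDTA. Peroxidation was read as TBARS concentration.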

A549 = assay: Cytotoxicity against human A549 cells at 10 to 100 uM by MTT assay; type: cell-based; settings: a549, 100 µM
Outline: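 A549 human lung adenocarcinoma cells were kept in DMEM with 10% FBS, 1% penicillin/streptomycin and 2 mM L-glutamine, at 37 °C under 5% CO2. Viability was measured by MTT assay after exposure to 10–100 μM.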

[3] = Cytotoxicity against human DeFew cells at 10 to 100 uM by MTT assay; type: cell-based
Outline: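 DeFew human B-lymphoma cells were maintained in RPMI 1640 with 10% FBS, 1% penicillin/streptomycin and 2 mM L-glutamine, in humidified 5% CO2 at 37 °C. Cells were exposed to 10–100 μM, and viability was read by MTT.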

Escherichia coli [4] = assay: Antimicrobial activity against Escherichia coli DSM 8579 assessed as growth inhibition at 10 ug per disc after 24 to 48 hrs (reference value: 0 millimeter); type: functional; settings: read-out: DIZ
Bacillus cereus [5] = assay: Antimicrobial activity against Bacillus cereus DSM 4384 assessed as growth inhibition at 10 ug per disc after 24 to 48 hrs (reference value: 0 millimeter); type: functional; settings: read-out: DIZ
Bacillus cereus [6] = assay: Antimicrobial activity against Bacillus cereus DSM 4313 assessed as growth inhibition at 10 ug per disc after 24 to 48 hrs (reference value: 0 millimeter); type: functional; settings: read-out: DIZ
Pseudomonas aeruginosa [7] = assay: Antimicrobial activity against Pseudomonas aeruginosa DSM 50071 assessed as growth inhibition at 10 ug per disc after 24 to 48 hrs (reference value: 0 millimeter); type: functional; settings: read-out: DIZ
Staphylococcus aureus [8] = assay: Antimicrobial activity against Staphylococcus aureus DSM 25923 assessed as growth inhibition at 10 ug per disc after 24 to 48 hrs (reference value: 0 millimeter); type: functional; settings: read-out: DIZ
Escherichia coli [9] = assay: Antimicrobial activity against Escherichia coli DSM 8579 assessed as growth inhibition at 20 ug per disc after 24 to 48 hrs (reference value: 0 millimeter); type: functional; settings: read-out: DIZ
Bacillus cereus [10] = assay: Antimicrobial activity against Bacillus cereus DSM 4384 assessed as growth inhibition at 20 ug per disc after 24 to 48 hrs (reference value: 0 millimeter); type: functional; settings: read-out: DIZ
Bacillus cereus [11] = assay: Antimicrobial activity against Bacillus cereus DSM 4313 assessed as growth inhibition at 20 ug per disc after 24 to 48 hrs (reference value: 0 millimeter); type: functional; settings: read-out: DIZ
Pseudomonas aeruginosa [12] = assay: Antimicrobial activity against Pseudomonas aeruginosa DSM 50071 assessed as growth inhibition at 20 ug per disc after 24 to 48 hrs (reference value: 0 millimeter); type: functional; settings: read-out: DIZ
Staphylococcus aureus [13] = assay: Antimicrobial activity against Staphylococcus aureus DSM 25923 assessed as growth inhibition at 20 ug per disc after 24 to 48 hrs (reference value: 0 millimeter); type: functional; settings: read-out: DIZ
Bacillus cereus [14] = assay: Antimicrobial activity against Bacillus cereus DSM 4384 assessed as growth inhibition at 40 ug per disc after 24 to 48 hrs (reference value: 0 millimeter); type: functional; settings: read-out: DIZ
Escherichia coli [15] = assay: Antimicrobial activity against Escherichia coli DSM 8579 assessed as growth inhibition at 40 ug per disc after 24 to 48 hrs (reference value: 0 millimeter); type: functional; settings: read-out: DIZ
Bacillus cereus [16] = assay: Antimicrobial activity against Bacillus cereus DSM 4313 assessed as growth inhibition at 40 ug per disc after 24 to 48 hrs (reference value: 0 millimeter); type: functional; settings: read-out: DIZ
Pseudomonas aeruginosa [17] = assay: Antimicrobial activity against Pseudomonas aeruginosa DSM 50071 assessed as growth inhibition at 40 ug per disc after 24 to 48 hrs (reference value: 0 millimeter); type: functional; settings: read-out: DIZ
Staphylococcus aureus [18] = assay: Antimicrobial activity against Staphylococcus aureus DSM 25923 assessed as growth inhibition at 40 ug per disc after 24 to 48 hrs (reference value: 0 millimeter); type: functional; settings: read-out: DIZ
Bacillus cereus [19] = assay: Antimicrobial activity against Bacillus cereus DSM 4313 assessed per disc after 24 hrs by resazurin dye-based microtiter-plate assay; type: functional
Outline: (§1)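 Resazurin microtiter-plate broth dilution. Samples in DMSO were twofold serially diluted in Mueller-Hinton broth with isosensitized broth and resazurin indicator. Bacteria were added to about 5 × 10^5 cfu/mL. Ciprofloxacin served as positive control and DMSO as negative control. Plates were run in triplicate at 37 °C for 24 h. MIC is the lowest concentration […].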

Bacillus cereus [20] = assay: Antimicrobial activity against Bacillus cereus DSM 4384 assessed per disc after 24 hrs by resazurin dye-based microtiter-plate assay; type: functional; outline: as §1
Escherichia coli [21] = assay: Antimicrobial activity against Escherichia coli DSM 8579 assessed per disc after 24 hrs by resazurin dye-based microtiter-plate assay; type: functional; outline: as §1
Pseudomonas aeruginosa [22] = assay: Antimicrobial activity against Pseudomonas aeruginosa DSM 50071 assessed per disc after 24 hrs by resazurin dye-based microtiter-plate assay; type: functional; outline: as §1
Staphylococcus aureus [23] = assay: Antimicrobial activity against Staphylococcus aureus DSM 25923 assessed per disc after 24 hrs by resazurin dye-based microtiter-plate assay; type: functional; outline: as §1

| Compound | inhibition (Plasma [1]) [%] | inhibition (Plasma [2]) [%] | Activity (A549) | Activity [3] | zone of inhibition at 40 µg/disc (Bacillus cereus [14]) [mm] | zone of inhibition at 40 µg/disc (Escherichia coli [15]) [mm] | zone of inhibition at 40 µg/disc (Bacillus cereus [16]) [mm] | zone of inhibition at 40 µg/disc (Pseudomonas aeruginosa [17]) [mm] | zone of inhibition at 40 µg/disc (Staphylococcus aureus [18]) [mm] | further results |
| --- | --- | --- | --- | --- | --- | --- | --- | --- | --- | --- |
| O=C1CCc2ccc(O[C@@H]3O[C@H](CO)[C@@H](O)[C@H](O)[C@H]3O)c(c2)-c2cc(ccc2O)C[C@@H](O)[C@H](O)[C@H]1O (mixture of isomers) | 14.7 | 23.3 | Non-Toxic | Non-Toxic | 0 | 0 | 5 | 9 | 11.3 | zone of inhibition at 10 µg/disc (Escherichia coli [4]): 0 mm; zone of inhibition at 10 µg/disc (Bacillus cereus [5]): 0 mm; zone of inhibition at 10 µg/disc (Bacillus cereus [6]): 0 mm; zone of inhibition at 10 µg/disc (Pseudomonas aeruginosa [7]): 0 mm; zone of inhibition at 10 µg/disc (Staphylococcus aureus [8]): 0 mm; zone of inhibition at 20 µg/disc (Escherichia coli [9]): 0 mm; zone of inhibition at 20 µg/disc (Bacillus cereus [10]): 0 mm; zone of inhibition at 20 µg/disc (Bacillus cereus [11]): 0 mm; zone of inhibition at 20 µg/disc (Pseudomonas aeruginosa [12]): 0 mm; zone of inhibition at 20 µg/disc (Staphylococcus aureus [13]): 0 mm; MIC (Bacillus cereus [19]): 30 µg; MIC (Bacillus cereus [20]): 50 µg; MIC (Escherichia coli [21]): 50 µg; MIC (Pseudomonas aeruginosa [22]): 30 µg; MIC (Staphylococcus aureus [23]): 30 µg |
| C[C@@H]1O[C@@H](Oc2c(-c3ccc(O)cc3)oc3cc(O)cc(O)c3c2=O)[C@H](O)[C@H](O)[C@H]1O [AFZELIN] | 5.7 | 20.1 | Non-Toxic | Non-Toxic | 5 | 10 | 0 | 4 | 10.3 |  |
| C[C@@H]1O[C@@H](Oc2c(-c3cc(O)c(O)c(O)c3)oc3cc(O)cc(O)c3c2=O)[C@H](O)[C@H](O)[C@H]1O | 44.4 | 34.1 | Non-Toxic | Non-Toxic | 0 | 9.67 | 0 | 5 | 6.33 |  |
| O=C1/C=C/CCc2ccc(O[C@@H]3O[C@H](CO)[C@@H](O)[C@H](O)[C@H]3O)c(c2)-c2cc(ccc2O[C@H]2OC[C@H](O)[C@H](O)[C@H]2O)CC1 (mixture of isomers) | 12.6 | 18.1 | Non-Toxic | Non-Toxic | 0 | 10 | 5 | 4.67 | 10 |  |
| COc1cc(/C=C/C(=O)CC(=O)/C=C/c2ccc(O)c(OC)c2)ccc1O | 21.1 | 22.9 |  |  |  |  |  |  |  |  |
| O=C(/C=C/c1ccc(O)c(O)c1)O[C@@H]1C[C@](O)(C(=O)O)C[C@@H](OC(=O)/C=C/c2ccc(O)c(O)c2)[C@H]1O | 24.2 | 25.5 | Non-Toxic | Non-Toxic | 0 | 8.33 | 0 | 0 | 6.67 |  |
